Eleven compounds from ChEMBL document CHEMBL4130405, “Iridoid Glycosides from the Twigs of Sambucus williamsii var. coreana and Their Biological Activities” (J Nat Prod, 2017) can be followed below.

A value given as a limit tells only on which side of the number the result lay.

The nature of series [1]: Cytotoxicity against rat C6 cells assessed as cell viability at 20 uM after 24 hrs by MTT assay relative to control. Type of series: cell-based. Particulars: read-out: Activity. The essentials:
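C6 glioma cells were kept in DMEM with 10% FBS and seeded at 1 × 10^5 cells/well. After 24 h, cells were treated with 20 μM compound in DMEM with 2% FBS for 24 h. MTT reagent was added for 1 h at 37 °C, formazan dissolved in DMSO and absorbance read at 570 nm. Results are percent, mean ± SD of three independent experiments.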
For orientation: Tetrazolium assays rely on reduction of a dye to a coloured formazan, in cell work by metabolically active cells.

In a further series the test system is C6. Briefly: Induction of NGF secretion in rat C6 cells at 20 uM after 24 hrs by ELISA relative to control. Type of series: functional. The essentials: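 C6 glioma cells were seeded at 1 × 10^5 cells/well in DMEM with 10% FBS. After 24 h, cells were exposed to 20 μM compound in DMEM with 2% FBS for 24 h. NGF secreted into the conditioned medium was measured by ELISA as percent of untreated control (100%). 6-Shogaol served as positive control. Data are mean ± SD of three independent experiments in triplicate.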
(In general: An ELISA detects its analyte on a solid surface through an enzyme-linked reagent.)

For another series, the system named is SK-MEL-2. Briefly: Cytotoxicity against human SK-MEL-2 cells after 48 hrs by SRB assay. It counts as functional, cell-based. The settings on record: SK-MEL-2, 48 h. The procedure, abridged:
(§1)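 Cells from ATCC were seeded and left 24 h at 37 °C under 5% CO2. Attached cells were then exposed for 48 h to serial dilutions of 30, 10, 3, 1, 0.3 and 0.1 μM. Cells were fixed with cold 10% TCA at 4 °C for 1 h and stained with 0.4% SRB for 30 min at room temperature. Dye was solubilized in 10 mM Tris base (pH 10.5) and absorbance read at 520 nm. Etoposide served as positive control. IC50 is the mean ± SD of three independent experiments.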

The next series relates to A549. Put plainly: Cytotoxicity against human A549 cells after 48 hrs by SRB assay. The settings on record: A549, 48 h. Type of series: functional, cell-based. The procedure, abridged: as §1
(In general: In SRB staining, fixed cells bind dye roughly in proportion to their protein.)

A further series concerns BT-549. Put plainly: Cytotoxicity against human BT549 cells after 48 hrs by SRB assay. Particulars: BT-549, 48 h. Type of series: functional, cell-based. The essentials:
as §1

Another series deals with SK-OV-3. Briefly: Cytotoxicity against human SKOV3 cells after 48 hrs by SRB assay. It counts as functional, cell-based. The settings on record: SK-OV-3, 48 h. The procedure, abridged: as §1
The subject of the next series is BV-2. Briefly: Antineuroinflammatory activity in mouse BV2 cells assessed as inhibition of LPS-induced nitric oxide production pretreated for 30 mins followed by LPS-stimulation after 24 hrs by Griess assay. It counts as functional, cell-based. The procedure, abridged:
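BV-2 microglia were pretreated with compound for 30 min, then stimulated with LPS (100 ng/mL) for 24 h. Nitrite in the supernatant was mixed with an equal volume of Griess reagent (1% sulfanilamide, 0.1% naphthylethylenediamine in 5% phosphoric acid) for 10 min and read at 570 nm. Values were quantified against a sodium nitrite standard curve. L-NMMA served as positive control. IC50 is the concentration giving 50% inhibition of NO production; three independent experiments.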

Series [2] is described as follows: Cytotoxicity against mouse BV2 cells assessed as cell viability at 20 uM by MTT assay relative to control. It counts as cell-based, BV-2. The settings on record: read-out: Activity. The essentials:
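Viability of LPS-activated BV-2 cells was measured after 24 h treatment with 20 μM compound. Read-out was MTT, expressed as percent. Values are means ± SD of three independent experiments.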

Take `CCCCC/C=C/C(=O)CCc1ccc(O)c(OC)c1` [SHOGAOL]: in series [1], the viability at 24 h, 20 µM was 98.8%. This compound registered an Activity with C6 of 146.3%.

The term IC50 denotes the point on the concentration scale where inhibition reaches its midpoint. `COc1cc([C@@H]2c3cc4c(cc3[C@@H](O[C@@H]3O[C@@H]5CO[C@@H](C)O[C@H]5[C@H](O)[C@H]3O)[C@H]3COC(=O)[C@H]23)OCO4)cc(OC)c1O` [ETOPOSIDE]: the IC50 with SK-MEL-2 was 0.2 µM; in the series with A549 it was 1.1 µM; in the series on BT-549, 1 µM; in the series on SK-OV-3 it was 2.9 µM.

For the compound `C=C1[C@@H]2O[C@@H](OC)[C@@H]3[C@@H](O2)[C@@H](O)C[C@H]13`, the viability at 24 h, 20 µM in series [1] turned out to be 111%. For the same compound, the IC50 in the series on SK-MEL-2 was > 10 µM; in the series on A549 it was > 10 µM; with BV-2, 110 µM; in the series with BT-549, > 10 µM; in the series on SK-OV-3 it was > 10 µM. The compound also came in with an Activity in the series on C6 of 152.6%. The viability at 20 µM in series [2] came to 36%.

Consider `C=C1[C@@H]2O[C@@H](OC)[C@@H]3[C@H](CC[C@H]13)O2`, for which the viability at 24 h, 20 µM in series [1] stood at 106%. Further, the IC50 was > 10 µM in the series on SK-MEL-2; > 10 µM in the series with A549; 94.2 µM in the series with BV-2; > 10 µM with BT-549; > 10 µM in the series on SK-OV-3. In the series with C6, this compound gave an Activity of 133.4%. Also, in series [2], the viability at 20 µM was 104%.

As for `CC(=O)OC[C@@]1(O)CC[C@@H]2C(CO[C@@H]3O[C@H](CO)[C@@H](O)[C@H](O)[C@H]3OC(=O)/C=C/c3ccc(O)cc3)=CO[C@@H](OC(=O)CC(C)C)[C@@H]21`, the viability at 24 h, 20 µM in series [1] worked out at 120%. For the same compound, the IC50 in the series on SK-MEL-2 is > 10 µM; in the series on A549, > 10 µM; in the series with BV-2, 29.8 µM; in the series with BT-549, > 10 µM; in the series with SK-OV-3, > 10 µM. In the series with C6, this compound registered an Activity of 158.7%. Also, the viability at 20 µM in series [2] stood at 143%.

Take `CC(C)CC(=O)O[C@@H]1OC=C(CO[C@@H]2O[C@H](CO)[C@@H](O)[C@H](O)[C@H]2O)[C@H]2C[C@H](O)[C@](O)(CO)[C@@H]12`: in series [1], the viability at 24 h, 20 µM stood at 116%. The IC50 in the series with SK-MEL-2 is > 10 µM; in the series on A549 it was > 10 µM; with BV-2, 112 µM; in the series with BT-549, > 10 µM; with SK-OV-3, > 10 µM. In the series with C6, this compound yielded an Activity of 107.4%. Further, the viability at 20 µM in series [2] was 103%.

For `CCC(C)C(=O)O[C@@H]1OC=C(CO[C@@H]2O[C@H](CO)[C@@H](O)[C@H](O)[C@H]2OC(=O)/C=C/c2ccc(O)cc2)[C@H]2CC[C@](O)(CO)[C@@H]12` (some centres not stated), the viability at 24 h, 20 µM in series [1] was 101%. Besides, the IC50 is 1.4 µM with SK-MEL-2; 3.8 µM in the series with A549; 1.25 to 1.3 µM in the series on BV-2; 1.3 µM in the series with BT-549; 1.9 µM with SK-OV-3. Besides, the Activity with C6 is 145.4%. The viability at 20 µM in series [2] was 136%.

`CC(C)CC(=O)O[C@@H]1OC=C(CO[C@@H]2O[C@H](CO)[C@@H](O)[C@H](O)[C@H]2OC(=O)/C=C\c2ccc(O)cc2)[C@H]2CC[C@](O)(CO)[C@@H]12`: the viability at 24 h, 20 µM in series [1] was 102%. In addition, the IC50 is 8.4 µM in the series on SK-MEL-2; > 10 µM in the series with A549; 0.9 to 0.95 µM in the series on BV-2; 8.7 µM in the series with BT-549; > 10 µM in the series with SK-OV-3. This compound also registered an Activity in the series on C6 of 147%. In addition, in series [2], the viability at 20 µM was 103%.

In the case of `CC(=O)OC[C@@]1(O)CC[C@@H]2C(CO[C@@H]3O[C@H](CO)[C@@H](O)[C@H](O)[C@H]3OC(=O)/C=C\c3ccc(O)cc3)=CO[C@@H](OC(=O)CC(C)C)[C@@H]21`, the viability at 24 h, 20 µM in series [1] is 104%. For the same compound, the IC50 is 5.2 µM in the series with SK-MEL-2; > 10 µM in the series on A549; 1.2 to 1.22 µM with BV-2; 4 µM in the series with BT-549; 7.5 µM in the series on SK-OV-3. In the series on C6, the Activity is given as 134.1%. The viability at 20 µM in series [2] is 130%.

`CC(C)CC(=O)O[C@@H]1OC=C(CO[C@@H]2O[C@H](CO)[C@@H](O)[C@H](O)[C@H]2OC(=O)/C=C/c2ccc(O)cc2)[C@H]2CC[C@](O)(CO)[C@@H]12`: in series [1], the viability at 24 h, 20 µM came to 115%. Further, the IC50 is > 10 µM in the series on SK-MEL-2; > 10 µM in the series on A549; 45.5 µM with BV-2; > 10 µM in the series on BT-549; > 10 µM with SK-OV-3. In addition, the Activity in the series with C6 is on record as 130.4%. In series [2], the viability at 20 µM came out at 102%.

Take `CNC(=N)NCCC[C@H](N)C(=O)O` [TILARGININE]: in the series with BV-2, the IC50 stood at 13.2 µM. In addition, the viability at 20 µM in series [2] was 120%.
